Experimental findings from ChEMBL document CHEMBL1125254, “Allosteric modifiers of hemoglobin. 2. Crystallographically determined binding sites and hydrophobic binding/interaction analysis of novel hemoglobin oxygen effectors” (J Med Chem, 1991) are described below.

A short description of the assay: Allosteric activity evaluated as the ratio of the oxygen pressure in mmHg between hemoglobin-compound and compound-free hemoglobin (control) solution at which 50% oxygen saturation's are respectively attained. A digest of the protocol:
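Oxygen equilibrium of human hemoglobin solutions at 2.7 mM Hb with compound at 10 mM, in 50 mM HEPES pH 7.4. P50 ratios are averaged, with standard deviations reported.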
As for `CC(C)(Oc1ccc(CCNC(=O)c2ccc(Cl)cc2)cc1)C(=O)O`, the P50d/P50c is 1.74. Then `CC(C)(Oc1ccc(CNC(=O)c2cc(Cl)cc(Cl)c2)cc1)C(=O)O`, with 2.48; and `CC(C)(Oc1ccc(NC(=O)Nc2cc(Cl)cc(Cl)c2)cc1)C(=O)O`, with 3.62; and `CC(C)(Oc1ccc(CNC(=O)c2ccc(Cl)cc2)cc1)C(=O)O`, with 2.58.

In the case of `CC(C)(Oc1ccc(CC(=O)Nc2cc(Cl)c(Cl)c(Cl)c2)cc1)C(=O)O`, the P50d/P50c is 3.17. Regarding `CC(C)(Oc1ccc(CNC(=O)c2cc(Cl)c(Cl)c(Cl)c2)cc1)C(=O)O`, the P50d/P50c is 2.13. As for `CC(C)(Oc1ccc(CC(=O)Nc2ccc(Cl)cc2)cc1)C(=O)O`, the P50d/P50c was found to be 2.79. Take `CC(C)(Oc1ccc(CC(=O)Nc2cc(Cl)cc(Cl)c2)cc1)C(=O)O`: the P50d/P50c was determined as 4.32. Then `CC(C)(Oc1ccc(NC(=O)Nc2cc(Cl)c(Cl)c(Cl)c2)cc1)C(=O)O`, with 2.57; and `CC(C)(Oc1ccc(NC(=O)Nc2ccc(Cl)c(Cl)c2)cc1)C(=O)O`, with 1.77.
